This passage reports Activity and IC50 results from ChEMBL document CHEMBL4229462, “Design and synthesis of novel anti-hyperalgesic agents based on 6-prenylnaringenin as the T-type calcium channel blockers” (Bioorg Med Chem, 2018).

Each structure is given as a SMILES string. Activity calls are given as the source filed them.

Test [1] concerns the target T1, Voltage-dependent T-type calcium channel subunit alpha-1H (Homo sapiens, UniProt O95180). Briefly: Inhibition of human CaV3.2 expressed in HEK293 cells assessed as suppression of T-current amplitude by measuring remaining activity at 3 uM after 10 mins by whole cell patch clamp method relative to control. In kind it is cell-based. The procedure, abridged:
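HEK293 cells stably expressing human Cav3.2 were recorded by whole-cell patch clamp, holding at −90 mV with a 30 mV test pulse evoking Ba²⁺ currents. Remaining T-current after 3 μM compound is given as % of control; some entries were measured at 1 μM.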
A general note: The patch-clamp technique gives a direct electrical read-out from membranes.

Test [2] has as its system Mus musculus. Briefly: Antihyperalgesic activity in ddY mouse assessed as suppression of partial sciatic nerve ligation-induced mechanical allodynia at 10 mg/kg, ip administered 7 days by Von Frey test. It is filed as functional, organism-based. The procedure, abridged: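 Male ddY mice (18–25 g) had the right sciatic nerve partially ligated under isoflurane and were tested one week later. Dosing was i.p. as a suspension in 0.5% carboxymethyl cellulose sodium, with vehicle-treated sham and PSNL groups. Ipsilateral hindpaw threshold was measured by von Frey up-down method before ligation and 0–90 min after injection. Data are mean with S.E.M. (5–11 mice), analysed non-parametrically.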

Test [3] relates to Mus musculus. Briefly: Antihyperalgesic activity in ddY mouse assessed as suppression of partial sciatic nerve ligation-induced mechanical allodynia at 20 mg/kg, ip administered 7 days by Von Frey test. It is filed as functional, organism-based. The procedure, abridged: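 Male ddY mice (18–25 g) had the right sciatic nerve partially ligated under isoflurane and were tested 7 days later. Compound was suspended in 0.5% CMC-Na and given i.p. Ipsilateral hindpaw threshold was measured by von Frey up-down method before ligation and over 0–90 min post-dose. Data are mean ± S.E.M. (5–11 mice) with non-parametric statistics.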

In test [4] the target is T1, Voltage-dependent T-type calcium channel subunit alpha-1H. The test is described as follows: Inhibition of human CaV3.2 expressed in HEK293 cells assessed as suppression of T-current amplitude after 10 mins by whole cell patch clamp method. In kind it is cell-based. The procedure, abridged: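 Whole-cell patch clamp was done on HEK293 cells stably expressing human Cav3.2. Membrane was held at −90 mV and Ba²⁺ currents were evoked by a 30 mV test pulse. IC50 was derived from T-current suppression.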

A short description of test [5]: Inhibition of T-type calcium channel in human Jurkat cells assessed as suppression of thapsigargin-induced intracellular calcium flux after 1 hr by indo-1 dye-based spectrofluorometric method. It is filed as cell-based.
In test [6] the target is Voltage-dependent T-type calcium channel subunit alpha-1G (Homo sapiens, UniProt O43497). The test is described as follows: Inhibition of human CaV3.1 expressed in HEK293 cells assessed as suppression of T-current after 10 mins by whole cell patch clamp method. In kind it is cell-based.
Chain of Voltage-dependent T-type calcium channel subunit alpha-1G (O43497 whole entry): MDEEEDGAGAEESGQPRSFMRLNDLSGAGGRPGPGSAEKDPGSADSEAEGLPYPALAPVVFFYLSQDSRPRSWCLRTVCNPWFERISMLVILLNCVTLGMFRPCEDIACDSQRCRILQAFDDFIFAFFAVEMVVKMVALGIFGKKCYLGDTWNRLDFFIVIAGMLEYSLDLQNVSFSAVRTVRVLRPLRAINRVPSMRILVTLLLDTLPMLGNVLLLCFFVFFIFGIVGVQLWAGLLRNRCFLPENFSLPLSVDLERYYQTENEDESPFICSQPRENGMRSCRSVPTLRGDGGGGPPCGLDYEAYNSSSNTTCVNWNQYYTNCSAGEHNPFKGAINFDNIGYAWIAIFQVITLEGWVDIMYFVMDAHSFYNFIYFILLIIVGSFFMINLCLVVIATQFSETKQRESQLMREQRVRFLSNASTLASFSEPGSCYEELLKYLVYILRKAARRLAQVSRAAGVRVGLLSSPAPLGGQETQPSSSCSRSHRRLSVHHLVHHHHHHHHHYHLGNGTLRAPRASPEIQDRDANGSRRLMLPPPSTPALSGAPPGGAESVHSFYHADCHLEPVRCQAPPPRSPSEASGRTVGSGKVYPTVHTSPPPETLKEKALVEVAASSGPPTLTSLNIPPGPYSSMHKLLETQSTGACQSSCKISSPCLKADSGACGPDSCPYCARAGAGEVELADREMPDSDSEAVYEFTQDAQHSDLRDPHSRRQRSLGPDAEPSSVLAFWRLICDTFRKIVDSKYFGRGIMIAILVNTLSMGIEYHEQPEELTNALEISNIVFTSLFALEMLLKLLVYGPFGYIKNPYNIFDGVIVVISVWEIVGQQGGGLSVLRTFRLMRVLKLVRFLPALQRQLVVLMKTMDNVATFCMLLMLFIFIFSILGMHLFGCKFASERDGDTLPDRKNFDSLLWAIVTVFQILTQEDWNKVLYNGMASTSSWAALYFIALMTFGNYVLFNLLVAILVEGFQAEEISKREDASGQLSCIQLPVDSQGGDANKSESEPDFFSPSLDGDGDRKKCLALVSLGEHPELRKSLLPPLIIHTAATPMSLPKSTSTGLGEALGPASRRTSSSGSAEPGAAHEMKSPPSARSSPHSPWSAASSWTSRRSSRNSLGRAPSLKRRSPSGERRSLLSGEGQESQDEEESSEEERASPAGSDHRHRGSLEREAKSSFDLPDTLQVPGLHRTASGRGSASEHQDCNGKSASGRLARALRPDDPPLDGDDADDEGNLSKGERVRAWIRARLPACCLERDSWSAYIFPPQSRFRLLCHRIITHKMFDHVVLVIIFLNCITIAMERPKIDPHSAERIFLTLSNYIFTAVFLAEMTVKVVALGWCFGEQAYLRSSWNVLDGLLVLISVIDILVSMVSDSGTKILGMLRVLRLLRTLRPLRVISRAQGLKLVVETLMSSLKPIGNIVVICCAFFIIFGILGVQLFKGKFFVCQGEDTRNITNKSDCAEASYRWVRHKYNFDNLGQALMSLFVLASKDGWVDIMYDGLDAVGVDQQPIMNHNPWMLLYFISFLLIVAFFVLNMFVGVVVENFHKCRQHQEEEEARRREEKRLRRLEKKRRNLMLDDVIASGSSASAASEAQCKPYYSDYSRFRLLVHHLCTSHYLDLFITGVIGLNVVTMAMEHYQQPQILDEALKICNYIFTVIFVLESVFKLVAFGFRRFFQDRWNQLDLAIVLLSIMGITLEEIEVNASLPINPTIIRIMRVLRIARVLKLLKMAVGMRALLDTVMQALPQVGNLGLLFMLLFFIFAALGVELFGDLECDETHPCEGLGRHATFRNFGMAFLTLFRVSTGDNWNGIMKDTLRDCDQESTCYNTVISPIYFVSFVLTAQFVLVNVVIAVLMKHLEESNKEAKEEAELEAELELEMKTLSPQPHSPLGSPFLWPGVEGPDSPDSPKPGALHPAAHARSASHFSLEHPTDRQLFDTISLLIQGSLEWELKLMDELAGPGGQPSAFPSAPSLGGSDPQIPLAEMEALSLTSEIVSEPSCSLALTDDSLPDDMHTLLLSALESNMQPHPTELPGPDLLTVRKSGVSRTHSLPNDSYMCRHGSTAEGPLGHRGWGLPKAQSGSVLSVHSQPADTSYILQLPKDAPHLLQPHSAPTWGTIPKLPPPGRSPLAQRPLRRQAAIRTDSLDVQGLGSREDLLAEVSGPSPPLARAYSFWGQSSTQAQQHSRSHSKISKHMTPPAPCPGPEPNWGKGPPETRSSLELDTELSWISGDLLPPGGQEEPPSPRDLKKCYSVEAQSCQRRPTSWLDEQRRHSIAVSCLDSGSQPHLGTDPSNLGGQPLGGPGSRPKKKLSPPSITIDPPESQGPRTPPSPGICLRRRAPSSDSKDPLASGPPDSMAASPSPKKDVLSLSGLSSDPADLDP
Test [7] in a line: Inhibition of T-type calcium channel (unknown origin). On the set-up: species or system Homo sapiens.

T1 sequence (O95180 whole entry): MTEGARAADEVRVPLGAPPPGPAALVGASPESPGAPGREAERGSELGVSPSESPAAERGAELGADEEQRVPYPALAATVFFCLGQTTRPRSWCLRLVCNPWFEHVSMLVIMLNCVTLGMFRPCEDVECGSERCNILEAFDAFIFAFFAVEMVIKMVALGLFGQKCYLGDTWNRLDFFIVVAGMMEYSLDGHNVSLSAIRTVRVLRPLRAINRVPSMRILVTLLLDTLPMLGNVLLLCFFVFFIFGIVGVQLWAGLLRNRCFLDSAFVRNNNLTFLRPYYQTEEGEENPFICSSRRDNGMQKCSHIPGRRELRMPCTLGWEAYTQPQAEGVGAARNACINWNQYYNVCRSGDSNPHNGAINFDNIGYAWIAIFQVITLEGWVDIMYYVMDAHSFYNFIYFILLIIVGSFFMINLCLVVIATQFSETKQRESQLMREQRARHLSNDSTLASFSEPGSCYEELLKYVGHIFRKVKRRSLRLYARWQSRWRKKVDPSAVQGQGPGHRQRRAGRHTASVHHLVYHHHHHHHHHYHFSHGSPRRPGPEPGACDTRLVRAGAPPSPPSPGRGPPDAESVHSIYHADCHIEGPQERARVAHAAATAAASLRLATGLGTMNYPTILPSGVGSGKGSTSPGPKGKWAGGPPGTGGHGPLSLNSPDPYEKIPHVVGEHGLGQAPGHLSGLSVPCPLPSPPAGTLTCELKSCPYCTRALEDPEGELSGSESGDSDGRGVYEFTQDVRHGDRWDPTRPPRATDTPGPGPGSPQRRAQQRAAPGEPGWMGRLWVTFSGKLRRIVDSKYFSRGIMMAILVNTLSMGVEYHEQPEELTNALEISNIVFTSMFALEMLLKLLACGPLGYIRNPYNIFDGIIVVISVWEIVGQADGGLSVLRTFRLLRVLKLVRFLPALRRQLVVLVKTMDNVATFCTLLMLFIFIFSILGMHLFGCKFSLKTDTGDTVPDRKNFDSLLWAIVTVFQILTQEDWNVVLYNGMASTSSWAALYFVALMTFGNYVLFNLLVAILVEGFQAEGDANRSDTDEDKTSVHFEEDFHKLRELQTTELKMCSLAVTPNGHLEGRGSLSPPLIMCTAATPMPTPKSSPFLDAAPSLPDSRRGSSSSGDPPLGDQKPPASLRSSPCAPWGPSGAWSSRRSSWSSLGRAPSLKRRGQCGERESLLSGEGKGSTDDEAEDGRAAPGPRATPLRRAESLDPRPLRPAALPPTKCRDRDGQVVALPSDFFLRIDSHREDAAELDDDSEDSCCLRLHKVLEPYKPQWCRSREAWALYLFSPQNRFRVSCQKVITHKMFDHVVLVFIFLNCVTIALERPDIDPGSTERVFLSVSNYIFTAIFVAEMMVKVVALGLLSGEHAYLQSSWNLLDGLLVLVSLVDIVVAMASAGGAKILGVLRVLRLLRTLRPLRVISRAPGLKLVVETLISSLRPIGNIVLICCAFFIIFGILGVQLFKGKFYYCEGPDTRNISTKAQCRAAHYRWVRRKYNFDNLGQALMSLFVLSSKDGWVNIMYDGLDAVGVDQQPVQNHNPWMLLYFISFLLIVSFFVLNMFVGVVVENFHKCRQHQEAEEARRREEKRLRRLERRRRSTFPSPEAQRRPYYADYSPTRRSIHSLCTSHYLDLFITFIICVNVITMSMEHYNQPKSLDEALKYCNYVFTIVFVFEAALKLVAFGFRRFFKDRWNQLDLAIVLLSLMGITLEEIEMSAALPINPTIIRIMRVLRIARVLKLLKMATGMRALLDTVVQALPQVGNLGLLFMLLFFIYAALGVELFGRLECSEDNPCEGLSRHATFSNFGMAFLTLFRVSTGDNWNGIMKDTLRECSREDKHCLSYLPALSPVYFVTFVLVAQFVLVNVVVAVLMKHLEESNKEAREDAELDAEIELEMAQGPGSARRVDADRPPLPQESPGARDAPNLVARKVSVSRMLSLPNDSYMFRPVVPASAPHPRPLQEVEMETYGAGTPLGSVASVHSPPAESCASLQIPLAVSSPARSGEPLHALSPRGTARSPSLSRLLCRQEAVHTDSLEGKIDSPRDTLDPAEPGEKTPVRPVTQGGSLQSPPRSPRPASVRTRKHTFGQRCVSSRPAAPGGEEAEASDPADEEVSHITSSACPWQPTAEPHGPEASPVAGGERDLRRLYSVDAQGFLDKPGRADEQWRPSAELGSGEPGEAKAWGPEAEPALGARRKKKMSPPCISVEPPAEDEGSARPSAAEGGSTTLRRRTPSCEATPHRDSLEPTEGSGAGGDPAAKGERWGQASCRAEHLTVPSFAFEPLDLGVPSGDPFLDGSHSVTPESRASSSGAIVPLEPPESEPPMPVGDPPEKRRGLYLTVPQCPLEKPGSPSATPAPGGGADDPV

In the case of `C=CCc1c(O)cc2c(c1O)C(=O)CC(c1ccccc1O)O2` (configuration not stated), in test [1], the Activity was 63%. In the case of `CCOc1ccc(C2CC(=O)c3c(ccc(CC=C(CC)CC)c3O)O2)cc1` (configuration not stated), the Activity in test [1] was 57.8%. Regarding `CCC(=CCc1c(O)cc2c(c1O)C(=O)CC(c1ccccc1O)O2)CC` (configuration not stated), the outcome in the test with Mus musculus [2] and in the test with Mus musculus [3] was Active. In addition, in test [1], the Activity turned out to be 0.33%. Besides, the IC50 in test [4] amounted to 0.39 µM. As for `COc1ccc(C2CC(=O)c3c(ccc(CC=C(C)C)c3O)O2)cc1` (configuration not stated), the Activity in test [1] amounted to 81.9%. On to `C=CCc1ccc2c(c1O)C(=O)CC(c1ccc(Cl)cc1)O2` (configuration not stated), for which the Activity in test [1] amounted to 35.9%. Take `CC(C)=CCc1c(O)cc2c(c1O)C(=O)CC(c1ccccc1)O2` (configuration not stated): in test [1], the Activity was determined as 72.6%. The same measure, in the same setting: the same measure for `CCCC(=CCc1c(O)cc2c(c1O)C(=O)CC(c1ccc(O)cc1)O2)CCC` (configuration not stated): 36.8%; for `C=CCc1ccc2c(c1O)C(=O)CC(c1ccc(C)cc1)O2` (configuration not stated): 72.7%. On to `C=CCc1ccc2c(c1O)C(=O)CC(c1ccc(OC)cc1)O2` (configuration not stated), for which, in test [1], the Activity stood at 59%. The same measure, in the same setting: the same measure for `C=CCc1c(O)cc2c(c1O)C(=O)CC(c1ccc(Cl)cc1)O2` (configuration not stated): 51.9%; for `CC(C)=CCc1c(O)cc2c(c1O)C(=O)CC(c1cc(O)cc(O)c1)O2` (configuration not stated): 80.9%; for `CC(C)=CCc1c(O)cc2c(c1O)C(=O)CC(c1cccc(O)c1O)O2` (configuration not stated): 67.1%.

Turning to `C=CCc1ccc2c(c1O)C(=O)CC(c1ccccc1)O2` (configuration not stated), the Activity in test [1] amounted to 90.1%.

Consider `CC(C)=CCc1ccc2c(c1O)C(=O)CC(c1ccc(Cl)cc1)O2` (configuration not stated), for which the Activity in test [1] was found to be 78.5%. The same measure, in the same setting: the same measure for `C=CCc1c(O)cc2c(c1O)C(=O)CC(c1cccc(O)c1)O2` (configuration not stated): 76.8%. Consider `O=C1CC(c2ccc(O)cc2)Oc2cc(O)c(CCC3CCCC3)c(O)c21` (configuration not stated), for which, in test [1], the Activity amounted to 5.42%. In addition, the IC50 in test [4] worked out at 0.5 µM. With `CC(C)=CCc1ccc2c(c1O)C(=O)CC(c1ccccc1)O2` (configuration not stated), the Activity in test [1] is 100%.

`C=CCc1c(O)cc2c(c1O)C(=O)CC(c1ccc(OC)cc1)O2` (configuration not stated): the Activity in test [1] stood at 50.8%. The same measure, in the same setting: the same measure for `C=CCc1c(O)cc2c(c1O)C(=O)CC(c1ccccc1)O2` (configuration not stated): 70.1%. As for `COCC(=O)O[C@]1(CCN(C)CCCc2nc3ccccc3[nH]2)CCc2cc(F)ccc2[C@@H]1C(C)C` [MIBEFRADIL], the IC50 in test [5] is 1 µM.

Regarding `CCC(CC)CCc1c(O)cc2c(c1O)C(=O)CC(c1ccc(O)cc1)O2` (configuration not stated), the Activity in test [1] was 10.1%. The same measure, in the same setting: the same measure for `CC(C)=CCc1c(O)cc2c(c1O)C(=O)CC(c1ccc(O)c(O)c1)O2` (configuration not stated): 14.7%. As for `CC(C)=CCc1c(O)cc2c(c1O)C(=O)CC(c1ccc(O)cc1)O2` (racemic), the result in the test on Mus musculus [2] was inactive. Moreover, the IC50 in test [6] and in test [4] was 1 µM each time. In addition, the Activity in test [1] was determined as 12.8%. For the compound `COc1ccc(C2CC(=O)c3c(cc(O)c(CC=C(C)C)c3O)O2)cc1` (configuration not stated), the Activity in test [1] came to 47.6%. On the same count and under the same terms, the same measure for `C=CCc1ccc2c(c1O)C(=O)CC(c1ccccc1O)O2` (configuration not stated): 32%. On the same count and under the same terms, the same measure for `CC(C)=CCc1c(O)cc2c(c1O)C(=O)CC(c1ccc(Cl)cc1)O2` (configuration not stated): 59.7%. For `O=C1CC(c2ccc(O)cc2)Oc2cc(O)c(CC=C3CCCC3)c(O)c21` (configuration not stated), the Activity in test [1] was 1.44%. For the same compound, the IC50 in test [4] worked out at 0.46 µM. Consider `CC(C)=CCc1ccc2c(c1O)C(=O)CC(c1ccccc1O)O2` (configuration not stated), for which, in test [1], the Activity is 3.77%. For the same compound, the IC50 in test [4] is 1.25 µM. Regarding `C=C(C)[C@H](CC=C(C)C)Cc1c(O)cc(O)c2c1O[C@H](c1ccc(O)cc1O)CC2=O` [SOPHORAFLAVANONE G], the IC50 in test [6] and in test [4] was 1 µM each time.

On to `C=CCc1c(O)cc2c(c1O)C(=O)CC(c1ccc(O)c(O)c1)O2` (configuration not stated), for which the Activity in test [1] came to 86.7%. As to `CCC(=CCc1c(O)cc2c(c1O)C(=O)CC(c1ccc(O)cc1)O2)CC` (configuration not stated), the Activity in test [1] worked out at 22.2%. In addition, the IC50 in test [4] amounted to 0.26 µM.

As to `CC(C)=CCc1c(O)cc(O)c2c1O[C@H](c1ccc(O)cc1)CC2=O`, the IC50 in test [6] and in test [4] was 1 µM in each case. For the compound `CC(C)=CCc1c(O)cc2c(c1O)C(=O)CC(c1cccc(O)c1)O2` (configuration not stated), the Activity in test [1] was determined as 2.09%. Besides, the IC50 in test [4] was 1.02 µM. For the compound `CC(C)=CCc1ccc2c(c1O)C(=O)CC(c1ccc(C)cc1)O2` (configuration not stated), in test [1], the Activity was 103%. Consider `C=CCc1c(O)cc2c(c1O)C(=O)CC(c1cccc(O)c1O)O2` (configuration not stated), for which the Activity in test [1] is 83.8%. The same measure, in the same setting: the same measure for `CCC(=CCc1ccc2c(c1O)C(=O)CC(c1ccccc1O)O2)CC` (configuration not stated): 16.1%.

`CC(C)=CCc1c(O)cc2c(c1O)C(=O)CC(c1ccccc1O)O2` (configuration not stated): the Activity in test [1] was found to be 2.04%. The IC50 in test [4] came out at 0.64 µM.

For `C=CCc1c(O)cc2c(c1O)C(=O)CC(c1cc(O)cc(O)c1)O2` (configuration not stated), the Activity in test [1] amounted to 74.8%. For the compound `C=CCc1ccc2c(c1O)C(=O)CC(c1ccc(OCC)cc1)O2` (configuration not stated), the Activity in test [1] was 65.2%.

For the compound `CC(C)CCc1c(O)cc2c(c1O)C(=O)CC(c1ccc(O)cc1)O2` (configuration not stated), the Activity in test [1] was 1.69%. The IC50 in test [4] stood at 0.48 µM. For `CCC1(C)CC(=O)NC1=O` (configuration not stated) [ETHOSUXIMIDE], the IC50 in test [7] amounted to 600 µM. On to `CC(C)=CCc1c(O)cc2c(c1O)C(=O)CC(c1c(O)cccc1O)O2` (configuration not stated), for which, in test [1], the Activity is 10.3%.

The IC50 is the midpoint of a concentration-inhibition curve.
